Screening data (PubChem BioAssay)
AHR act – AHR activators, primary screen, cell-based, luminescence, luciferase reporter, human; Aryl hydrocarbon receptor (Homo sapiens), P35869; 320,000 tested, 2.5% active; activation, % at 5 µM; AHR-responsive luciferase reporter cells; in the data active means activation above about 47%
CTSL1 counter – Fasciola hepatica cathepsin L1 inhibitors, primary screen, counter-screen for PFM18AAP inhibitor project, biochemical, QFRET, fluorogenic peptide substrate. recombinant F. hepatica cathepsin L1, Z-Leu-Arg-MCA fluorescence. inhibition, % at 5.96 µM. 300,000 tested, 0.49% active;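 active means inhibition above the mean of all tested compounds plus 3 SD, set per screening campaign, cut at about 17% in these data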
HDAC3 inh – HDAC3 deacetylase inhibitors, primary screen, biochemical, fluorescence, cell-free homogeneous; 320,000 tested, 0.15% active; AID 2718, 2010; inhibition, % at 8.3 µM; Histone deacetylase 3 (Homo sapiens), O15379; recombinant HDAC3, fluorogenic peptide/trypsin coupled; in the data active means inhibition above about 26%, passing the limit was not always enough; inconclusive means no clear call, values can overlap the other calls
Target sequence (O15379 whole entry, looked up): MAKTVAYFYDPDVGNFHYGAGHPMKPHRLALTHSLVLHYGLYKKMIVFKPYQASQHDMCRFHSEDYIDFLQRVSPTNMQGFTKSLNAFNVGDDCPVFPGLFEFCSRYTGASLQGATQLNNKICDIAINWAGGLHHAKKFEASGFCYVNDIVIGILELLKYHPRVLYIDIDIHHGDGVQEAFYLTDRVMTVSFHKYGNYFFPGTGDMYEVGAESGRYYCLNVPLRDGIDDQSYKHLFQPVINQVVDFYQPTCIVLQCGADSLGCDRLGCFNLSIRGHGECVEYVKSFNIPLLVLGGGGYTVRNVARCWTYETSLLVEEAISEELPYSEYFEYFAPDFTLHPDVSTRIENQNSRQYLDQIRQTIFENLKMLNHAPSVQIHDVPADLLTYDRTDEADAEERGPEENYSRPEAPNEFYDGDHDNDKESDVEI
M18AAP inhibitor – PfM18AAP inhibitors, malaria aminopeptidase, primary screen, biochemical, QFRET, recombinant enzyme | inhibition, % at 7.35 µM | AID 1822, 2009 | 290,000 tested, 1.2% active | H-Glu-NHMec fluorogenic cleavage;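 active means inhibition above the campaign mean inhibition over all tested compounds plus 3 SD, cut at about 28% in these data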
GAA850 FXN act – FXN promoter activators, primary screen, cell-based, luciferase luminescence, HEK293 lucGAA850; HEK293 lucGAA850 FXN promoter luciferase reporter, 24 h; percent of 10 µM SAHA response; activation, % at 6 µM; 360,000 tested, 0.56% active;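 active means activation above the average of all compounds screened plus 3 SD, cutoff fixed separately per campaign, cut at about 7.5% in these data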
SENP1 FRET inh – human SENP1 catalytic domain inhibitors, primary screen, biochemical, FRET, uHTS; Sentrin-specific protease 1 (Homo sapiens), Q9P0U3; recombinant SENP1 catalytic domain, CyPet-SUMO1-YPet FRET cleavage; inhibition, % at 10 µM; 360,000 tested, 0.21% active; AID 624204, 2012;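 active means inhibition at least 30% at 10 µM, raw YFP signal under a set limit, fluorescence ratio 0.5 to 1.5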
Target sequence (Q9P0U3 419-644 limits assumed): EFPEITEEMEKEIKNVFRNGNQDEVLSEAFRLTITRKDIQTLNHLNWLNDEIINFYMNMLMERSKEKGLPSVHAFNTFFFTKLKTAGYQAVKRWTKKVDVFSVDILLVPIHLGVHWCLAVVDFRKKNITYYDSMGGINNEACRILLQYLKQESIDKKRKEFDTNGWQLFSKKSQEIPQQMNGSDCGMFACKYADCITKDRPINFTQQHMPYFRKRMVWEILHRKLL
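Assay system: hSENP1 catalytic domain, recombinant. Amount: SENP1 enzyme, 20 pM final. Schedule: 50 min reaction, RT, dark. Technique: FRET, CFP and YFP emission. Control set: no-enzyme wells low, DMSO-plus-enzyme wells high control.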
AHR act cf – AHR activators, confirmation, cell-based, luminescence, luciferase reporter, human; shares compounds with AHR act; 2,300 tested, 87% active; activation, % at 9 µM; human cells, AHR-responsive luciferase reporter; AID 2845, 2010; in the data active means activation above about 49%;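 further: HepG2 hepatoma cells carrying a DRE-driven firefly luciferase reporter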
PXR act counter – human PXR activators, counter-screen for AHR activator project, cell-based, luciferase luminescence; shares compounds with AHR act; AID 434939, 2010; 2,300 tested, 88% active; cell-based PXR reporter; activation, % at 11.6 µM; in the data active means activation above about 11%;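 further: human hepatoma DPX-2 cells expressing full-length human PXR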
Large screens that a line does not name were inactive (follow-up assays come after a bar, where shown). Sampled rows, rich in hits. Any-hit rate of the full collection: about 4.2%.

COc1cccc(/C=C/c2ccc3cccc(O)c3n2)c1OC	AHR act 81 | AHR act cf 65 | PXR act counter 13
COC(=O)N/N=C/c1cn(Cc2ccccc2Cl)c2ccccc12	AHR act 83 | AHR act cf 64 | PXR act counter 70
O=C(NNS(=O)(=O)c1ccc([N+](=O)[O-])cc1)c1ccccc1	none (no result: AHR act, CTSL1 counter, HDAC3 inh, M18AAP inhibitor)
CCC(C)CN1C(=O)CN(S(C)(=O)=O)CC1(C)C(=O)Nc1c(C)cccc1C (centres undefined)	none (no result: AHR act, CTSL1 counter, HDAC3 inh, M18AAP inhibitor, GAA850 FXN act)
CC(=O)C1=C(O)C(=O)N(c2ccc(S(N)(=O)=O)cc2)C1c1cccc([N+](=O)[O-])c1 (centres undefined)	none
O=C(NC1CCCCC1)C1c2ccccc2OCC(=O)N1CC(F)(F)F (centres undefined)	none (no result: AHR act, CTSL1 counter, HDAC3 inh, M18AAP inhibitor, GAA850 FXN act)
CCCc1nc(NCc2ccccn2)c2nnn(Cc3ccccc3F)c2n1	none
COc1ccc2nc(NC(=O)c3ccccc3[N+](=O)[O-])sc2c1	none
Cn1cc(/C=C2\SC(=S)N(N3CCOCC3)C2=O)c2ccccc21	AHR act 107 | AHR act cf inactive | PXR act counter inactive
CCOc1cc(C2Nc3ccccc3C(=O)N2c2ccccc2)c(Br)cc1OCC(=O)O (centres undefined)	none
CCCCn1nnnc1SCC(=O)Nc1ccc2c(c1)OCO2	AHR act 90 | AHR act cf 82 | PXR act counter 30
CC(C)/C=N/Nc1nc(-c2ccc(Br)cc2)cs1	AHR act 141 | AHR act cf inactive | PXR act counter 18
CCOc1ccccc1N=CC1=C(O)CC(c2ccccc2)CC1=O (centres undefined)	none
O=C(CN1CCCCCC1)Nc1ccc(Br)cc1	AHR act 84 | AHR act cf 112 | PXR act counter 60
Cc1c(C(=O)NCCCN2CCOCC2)oc2c1C1(CCC2)SCCS1	AHR act 109.4 | AHR act cf 94.6 | PXR act counter 180.5
Cc1ccc(CNC(=O)CCS(=O)(=O)c2ccc(C)cc2)cc1	none
Cn1ccc2c(-c3ccc(C(=O)O)cc3)cc3c(c21)C1CCC3O1 (centres undefined)	none (no result: AHR act, CTSL1 counter, HDAC3 inh, M18AAP inhibitor, GAA850 FXN act)
O=C(CSc1ncn[nH]1)N1N=C2/C(=C/c3ccccc3)CCCC2C1c1ccccc1 (centres undefined)	AHR act 98 | AHR act cf 88 | PXR act counter 74
Cn1c(SCC(=O)Nc2cccc(F)c2)nc2c(c1=O)SCC2	none
Cn1cc(/C=C2/SC(=O)N(c3ccccc3)C2=O)c2ccccc21	AHR act 101 | AHR act cf 87 | PXR act counter 17
C=CCc1c(C)nc(SC)nc1Nc1ccccc1	AHR act 104 | AHR act cf 58 | PXR act counter 105
COc1ccc(/C=N/Nc2nc3ccccc3[nH]2)cc1OC	AHR act 110.7 | AHR act cf 85.5
O=C(CSc1ccc2ccccc2n1)c1ccc2c(c1)OCO2	AHR act 103 | AHR act cf inactive | PXR act counter 24
CCOc1ccc(NC(=O)CN2C(=O)NC(CCc3ccccc3)C2=O)cc1OCC (centres undefined)	none (no result: CTSL1 counter, M18AAP inhibitor)
O=c1[nH]c(CSc2nnc3ccccn23)nc2ccccc12	none
CCc1nnc(NC(=O)CSc2nnc(CSc3nc(C)cc(C)n3)n2CC)s1	none (no result: AHR act, CTSL1 counter, HDAC3 inh, GAA850 FXN act, SENP1 FRET inh)
COc1ccccc1-c1noc(-c2ccccc2)n1	AHR act 122 | AHR act cf 101 | PXR act counter 26
Fc1cccc2sc(Nc3nnc(-c4ccccc4)o3)nc12	AHR act 155 | AHR act cf 120 | PXR act counter 22
Cc1ccc(C(=O)Nc2ccc3c(c2)OCO3)cc1Cl	AHR act 94 | AHR act cf 118 | PXR act counter 38
CC(=O)C(C(c1ccccc1)c1c[nH]c2ccccc12)[N+](=O)[O-] (centres undefined)	none
CCCCCCCCN1C(=O)[C@H](CC(=O)NCc2ccc(OC)c(OC)c2)C[C@@]2(C(=O)OC)CCCCC=C12	none (no result: AHR act, CTSL1 counter, HDAC3 inh, M18AAP inhibitor, GAA850 FXN act)
CC(C)c1ccc(Nc2nc(NCc3ccco3)nc(N3CCOCC3)n2)cc1	AHR act 85 | AHR act cf 86 | PXR act counter 32
Cc1sc(NC(=O)C2CSC3(C)CCC(=O)N23)nc1-c1ccc(F)cc1 (centres undefined)	AHR act 151 | AHR act cf 101 | PXR act counter 151
CN(C)S(=O)(=O)c1cccc(NC(=O)c2ccc3c(c2)OCCO3)c1	AHR act 102 (no result: M18AAP inhibitor) | AHR act cf 92 | PXR act counter 110
CCOc1ccc(N=C2SC(C(=O)Nc3ccccc3C#N)C(N)=C2C(=O)Nc2ccc(Cl)cc2)cc1 (centres undefined)	AHR act 86.4 | AHR act cf 70.9 | PXR act counter inactive
CC(=O)NC(c1cccc(F)c1)c1nc(-c2cccs2)cs1 (centres undefined)	none (no result: AHR act, CTSL1 counter, HDAC3 inh, M18AAP inhibitor)
CCCNC(=O)c1ccc2c(=O)n(Cc3ccco3)c(=S)[nH]c2c1	AHR act 88 | AHR act cf 70 | PXR act counter 34
CCCNC(=O)c1ccc(COc2cccc3ccccc23)o1	none
COc1ccc(OC)c2sc(NC(=O)C3=COCCO3)nc12	AHR act 98 | AHR act cf 88 | PXR act counter inactive
CC(O)(c1ccccc1)c1nc(-c2ccncc2)cs1 (centres undefined)	none (no result: AHR act, CTSL1 counter, HDAC3 inh, M18AAP inhibitor)
CN(C(=S)NC(=O)c1ccc(F)cc1)C1CCCCC1	none
C=CCOn1c(C)c(C(C)=O)c2c3no[n+]([O-])c3ccc21	AHR act 111 | AHR act cf 78 | PXR act counter 85
O=C(N/N=C\c1ccc(Cl)cc1)c1sccc1-n1cccc1	AHR act 97 | AHR act cf 124 | PXR act counter 24
CCC1CCCCN1CCNS(=O)(=O)c1ccc2c(c1)oc(=O)n2C (centres undefined)	none
COc1ccc(/C=N/Nc2nc(N)cc(Cl)n2)cc1OC	AHR act 89.0 | AHR act cf 72.3 | PXR act counter 16.3
Clc1ccc2c(c1)[C@H]1OCC[C@H]1[C@@H](c1ccco1)N2	none
O=C(NCCc1ccncc1)Nc1cccc(Cl)c1	AHR act 90 | AHR act cf 56 | PXR act counter 17
c1ccc(Nc2ccc3c4c(cccc24)CC3)cc1	none
[O-]/[N+](=C\c1ccccc1)c1ccc(Br)cc1	AHR act 88 (no result: CTSL1 counter, M18AAP inhibitor) | AHR act cf 114 | PXR act counter 14
COc1ccc(-c2nc(C(N)=O)c3[nH]c(=O)n(-c4cccc(Cl)c4)c3n2)cc1OC	none (no result: AHR act, CTSL1 counter, HDAC3 inh)
CC(=O)c1ccc(S(=O)(=O)N(C)CC(=O)NCC2CCCCC2)cc1	none
